Calls of active or inactive are those of the source. The calls are words filed in the database; no cut-off is given here.

The text below walks through data of ChEMBL document CHEMBL1782010, “Synthesis and evaluation of quinoxaline derivatives as potential influenza NS1A protein inhibitors” (Bioorg Med Chem Lett, 2011).

In assay [1] the test system is Influenza A virus (A/udorn/1972(H3N2)). Put plainly: Inhibition of Influenza A/Udorn/72/H3N2 full length GST-tagged NS1A/FAM-double strand RNA-interaction at 50 uM after 1 hr by fluorescence polarization assay. In a few lines:
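Fluorescence polarization: carboxyfluorescein-labelled dsRNA (FAM-dsRNA) probe binds NS1A protein, which raises polarization. Disruption of binding read at 50 μM compound and reported as % binding. Run in duplicate; values averaged.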

Assay [2] concerns Nucleic Acid. Put plainly: Binding affinity to double strand RNA assessed as compound intercalation to double strand RNA at 50 uM after 1 hr by fluorescence polarization assay. The assay is classed as nucleic-acid assay. The gist of the method: (§1)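 Counter-screen of FAM-dsRNA alone, with no NS1A target, by an analogous fluorescence polarization assay at 50 μM compound. Reported as % intercalation: a positive sign means intercalation into the dsRNA, a negative sign means denaturation of the dsRNA to single strands. Duplicates averaged.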
For orientation: Fluorescence polarisation rises when a labelled molecule tumbles more slowly, as on binding a larger partner.

The test system of assay [3] is Influenza A virus. Description: Antiviral activity against Influenza A/Udorn/72 virus infected in MDCK cells assessed as reduction of plaque forming unit at 60 uM treated 1 hr after infection measured after 36 hrs by plaque assay. The assay is classed as functional, organism-based. The note with it: Influenza A virus (A/udorn/1972(H3N2)). In a few lines:
(§2)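 MDCK cells infected with influenza A/Udorn/72, either at MOI 5 (single-cycle growth) or at MOI 0.001 (multiple-cycle growth). After 1 h infection, growth medium containing compound diluted in DMSO was added; control received 0.1% DMSO. Virus yield was followed over time as growth curves.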

Assay [4] relates to Influenza A virus. Put plainly: Antiviral activity against Influenza A/Udorn/72 virus infected in MDCK cells assessed as inhibition of viral growth at 30 uM treated 1 hr after infection measured up to 15 hrs by plaque assay relative to control. It counts as functional, Influenza A virus (A/udorn/1972(H3N2)). In a few lines: as §2
Assay [5] is described as follows: Inhibition of Influenza A/Udorn/72/H3N2 full length GST-tagged NS1A/FAM-dsRNA-interaction after 1 hr by fluorescence polarization assay. On the set-up: species or system Influenza A virus (A/udorn/1972(H3N2)). The gist of the method: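 Dose-dependent version of the FAM-dsRNA/NS1A fluorescence polarization binding assay. The rise in polarization on probe binding to NS1A gives the read-out, and IC50 is taken from the dose-response. Run in duplicate; values averaged.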

In assay [6] the test system is Nucleic Acid. Put plainly: Binding affinity to double strand RNA assessed as denaturation of double strand RNA to single strand RNA at 50 uM after 1 hr by fluorescence polarization assay. It counts as nucleic-acid assay. The gist of the method:
as §1

As usually defined, the inhibition is the relative decrease from the control value, in per cent. On to `COc1cccc(-c2nc3ccc([N+](=O)[O-])cc3nc2-c2cccc(OC)c2)c1`, for which the inhibition in assay [1] amounted to 1.5%. Further, the Activity in the assay with Nucleic Acid [2] came out at 1.9%.

On to `O=[N+]([O-])c1ccc2nc(-c3ccc4c(c3)OCO4)c(-c3ccc4c(c3)OCO4)nc2c1`, for which the inhibition in assay [1] was found to be 56.6%. The Activity in the assay on Nucleic Acid [2] was found to be 24.4%.

In general, IC50 refers to the concentration that inhibits the measured activity by half. Turning to `O=C(NCc1ccco1)c1ccc2nc(-c3ccco3)c(-c3ccco3)nc2c1`, the result in the assay with Influenza A virus [3] was inactive. Further, the inhibition in assay [1] is 79.5%. Besides, the “fold change (FC)” value in the assay with Influenza A virus [4] was found to be 10. The midpoint of inhibition in assay [5], the IC50, lay at 3.5 µM. For the same molecule, in the assay with Nucleic Acid [2], the Activity came out at 5.9%.

For the molecule `COc1ccccc1-c1nc2ccc([N+](=O)[O-])cc2nc1-c1ccccc1OC`, in assay [1], the inhibition came out at 6.7%. Further, in the assay on Nucleic Acid [6], the Activity is -3.7%.

For the molecule `COC(=O)c1ccc2nc(-c3ccco3)c(-c3ccco3)nc2c1`, the inhibition in assay [1] came to 76%. The Activity with Nucleic Acid [6] was -12.3%. For the same molecule, half-maximal inhibition in assay [5] (IC50) required 74.8 µM.

`c1coc(-c2nc3ccccc3nc2-c2ccco2)c1`: the inhibition in assay [1] stood at 7.3%. Further, the Activity with Nucleic Acid [6] is -23.7%.

For `COc1ccccc1-c1nc2ccc(C(=O)O)cc2nc1-c1ccccc1OC`, the inhibition in assay [1] was found to be 2.8%. Moreover, in the assay on Nucleic Acid [6], the Activity was -2.5%.

With `COc1cccc(-c2nc3ccccc3nc2-c2cccc(OC)c2)c1`, in assay [1], the inhibition came to 1.4%. Also, the Activity with Nucleic Acid [6] was -6%.

Take `O=C(O)c1ccc2nc(-c3ccco3)c(-c3ccco3)nc2c1`: the inhibition in assay [1] was found to be 60.9%. For the same molecule, in the assay on Nucleic Acid [2], the Activity was determined as 5.8%.

In the case of `c1ccc(-c2nc3ccccc3nc2-c2ccccn2)nc1`, the inhibition in assay [1] was -3.1%. Further, the Activity in the assay with Nucleic Acid [2] was 2.3%.

With `COc1cccc(CNC(=O)c2ccc3nc(-c4ccco4)c(-c4ccco4)nc3c2)c1`, in assay [1], the inhibition was determined as 74%. In assay [5], this molecule came in with an IC50 of 6.2 µM. Moreover, in the assay with Nucleic Acid [2], the Activity was 4.5%.

Regarding `O=[N+]([O-])c1ccc2nc(-c3ccccn3)c(-c3ccccn3)nc2c1`, the inhibition in assay [1] amounted to 7.8%. In addition, the Activity with Nucleic Acid [6] is -5.6%.

With `COc1ccc2nc(-c3ccccc3OC)c(-c3ccccc3OC)nc2c1`, the inhibition in assay [1] came out at 4.4%. Besides, the Activity with Nucleic Acid [6] was -5%.

On to `O=[N+]([O-])c1ccc2nc(-c3ccco3)c(-c3ccco3)nc2c1`, for which the inhibition in assay [1] stood at 25.5%. The Activity with Nucleic Acid [2] came out at 25.9%.

For the molecule `O=C(O)c1ccc2nc(-c3ccccn3)c(-c3ccccn3)nc2c1`, the inhibition in assay [1] turned out to be 15.7%. In addition, the Activity in the assay on Nucleic Acid [2] turned out to be 2.9%.

Regarding `O=C(O)c1ccc2nc(-c3cccc(O)c3)c(-c3cccc(O)c3)nc2c1`, the inhibition in assay [1] amounted to 28.7%. In addition, the Activity in the assay with Nucleic Acid [2] is -3.4%.

In the case of `COc1cc(CNC(=O)c2ccc3nc(-c4ccco4)c(-c4ccco4)nc3c2)cc(OC)c1OC`, the inhibition in assay [1] turned out to be 53.6%. Moreover, the Activity in the assay with Nucleic Acid [6] was -4.7%.

With `O=[N+]([O-])c1ccc2nc(-c3ccc(O)cc3)c(-c3ccc(O)cc3)nc2c1`, the inhibition in assay [1] turned out to be 19.5%. Also, the Activity with Nucleic Acid [6] is -32%.

Regarding `COc1ccc(CNC(=O)c2ccc3nc(-c4ccco4)c(-c4ccco4)nc3c2)cc1OC`, the inhibition in assay [1] was determined as 39.5%. Also, in the assay on Nucleic Acid [2], the Activity worked out at 5.6%.

On to `Oc1ccc(-c2nc3ccc(O)cc3nc2-c2ccc(O)cc2)cc1`, for which the inhibition in assay [1] was found to be 38.8%. For the same molecule, the Activity in the assay with Nucleic Acid [2] stood at 29.5%.

Consider `O=C(NCc1cccs1)c1ccc2nc(-c3ccco3)c(-c3ccco3)nc2c1`, for which, in assay [1], the inhibition turned out to be 8.2%. Also, the Activity in the assay on Nucleic Acid [6] is -10.5%.

Take `c1ccc2nc(-c3ccc4c(c3)OCO4)c(-c3ccc4c(c3)OCO4)nc2c1`: the inhibition in assay [1] was found to be 1.5%. Also, in the assay with Nucleic Acid [2], the Activity is 7.9%.

Consider `Oc1ccccc1-c1nc2ccccc2nc1-c1ccccc1O`, for which the inhibition in assay [1] is -0.9%. Moreover, the Activity in the assay on Nucleic Acid [2] was -1%.

With `O=C(NCc1ccccn1)c1ccc2nc(-c3ccco3)c(-c3ccco3)nc2c1`, in assay [1], the inhibition amounted to 64.7%. In addition, in the assay on Nucleic Acid [6], the Activity was -9.6%. In assay [5], this molecule registered an IC50 of 43.3 µM.

In the case of `Oc1cccc(-c2nc3ccc(O)cc3nc2-c2cccc(O)c2)c1`, the inhibition in assay [1] stood at 25%. In the assay on Nucleic Acid [2], the Activity came out at 18.2%.

Turning to `COC(=O)CNC(=O)c1ccc2nc(-c3ccco3)c(-c3ccco3)nc2c1`, the inhibition in assay [1] was 26.7%. Also, the Activity with Nucleic Acid [6] was -27.9%.

For `COc1cccc(-c2nc3ccc(OC)cc3nc2-c2cccc(OC)c2)c1`, the inhibition in assay [1] stood at 7.2%. The Activity with Nucleic Acid [6] was -8.4%.

Take `Oc1cccc(-c2nc3ccccc3nc2-c2cccc(O)c2)c1`: the inhibition in assay [1] was found to be 10.9%. Further, the Activity with Nucleic Acid [6] is -4.8%.

With `Oc1ccc(-c2nc3ccccc3nc2-c2ccc(O)cc2)cc1`, in assay [1], the inhibition came to 10.2%. Moreover, in the assay on Nucleic Acid [2], the Activity was 8.5%.

For the molecule `COc1cccc(-c2nc3ccc(C(=O)O)cc3nc2-c2cccc(OC)c2)c1`, the inhibition in assay [1] turned out to be 9.1%. In addition, the Activity with Nucleic Acid [6] was -4.4%.

Turning to `COc1ccc2nc(-c3ccco3)c(-c3ccco3)nc2c1`, the inhibition in assay [1] was 54.3%. Moreover, the Activity with Nucleic Acid [2] is -3.2%.

Take `Oc1ccc2nc(-c3ccccc3O)c(-c3ccccc3O)nc2c1`: the inhibition in assay [1] came out at 10.9%. The Activity in the assay on Nucleic Acid [2] stood at 0.9%.

Consider `O=C(NCc1cccc(F)c1)c1ccc2nc(-c3ccco3)c(-c3ccco3)nc2c1`, for which, in assay [1], the inhibition stood at 13.6%. Further, the Activity in the assay on Nucleic Acid [6] was -11.6%.

Turning to `COc1ccc(-c2nc3ccc(OC)cc3nc2-c2ccc(OC)cc2)cc1`, the inhibition in assay [1] is 1.8%. In addition, the Activity in the assay with Nucleic Acid [2] is 5.7%.

For `COc1ccccc1CNC(=O)c1ccc2nc(-c3ccco3)c(-c3ccco3)nc2c1`, the inhibition in assay [1] stood at 29.5%. Further, the Activity with Nucleic Acid [6] is -17.7%.

Consider `O=C(O)c1ccc2nc(-c3ccc(O)cc3)c(-c3ccc(O)cc3)nc2c1`, for which the inhibition in assay [1] was 13.3%. In the assay with Nucleic Acid [6], the Activity was -7.7%.

`O=C(O[C@@H]1Cc2c(O)cc(O)cc2O[C@@H]1c1cc(O)c(O)c(O)c1)c1cc(O)c(O)c(O)c1`: the inhibition in assay [1] was found to be 89%.

Regarding `COc1ccc(-c2nc3ccc(C(=O)O)cc3nc2-c2ccc(OC)cc2)cc1`, the inhibition in assay [1] is 4.5%. The Activity in the assay with Nucleic Acid [6] is -4.8%.

Consider `O=C(NCc1ccccc1F)c1ccc2nc(-c3ccco3)c(-c3ccco3)nc2c1`, for which the inhibition in assay [1] was 11.6%. The Activity in the assay on Nucleic Acid [6] was -11.3%.

Turning to `COc1ccc(-c2nc3ccccc3nc2-c2ccc(OC)cc2)cc1`, the inhibition in assay [1] came out at 0.5%. In addition, in the assay with Nucleic Acid [2], the Activity is 1.4%.

Turning to `COc1ccc(CNC(=O)c2ccc3nc(-c4ccco4)c(-c4ccco4)nc3c2)cc1`, the inhibition in assay [1] is 44%. In addition, in the assay with Nucleic Acid [2], the Activity turned out to be 7.6%.

As for `COc1ccccc1-c1nc2ccccc2nc1-c1ccccc1OC`, the inhibition in assay [1] came out at 5%. In the assay on Nucleic Acid [6], the Activity was -6.7%.

In the case of `O=C(NCc1ccc(F)cc1)c1ccc2nc(-c3ccco3)c(-c3ccco3)nc2c1`, the inhibition in assay [1] came out at 49%. Besides, the Activity with Nucleic Acid [2] came to 6.3%.

Consider `COC(=O)c1ccc(CNC(=O)c2ccc3nc(-c4ccco4)c(-c4ccco4)nc3c2)cc1`, for which the inhibition in assay [1] was found to be 47.9%. Also, the Activity in the assay on Nucleic Acid [2] was determined as 8.8%.

Consider `COc1ccc(-c2nc3ccc([N+](=O)[O-])cc3nc2-c2ccc(OC)cc2)cc1`, for which the Activity in the assay on Nucleic Acid [2] turned out to be 113%.

On to `O=C(O)c1ccc2nc(-c3ccc4c(c3)OCO4)c(-c3ccc4c(c3)OCO4)nc2c1`, for which the inhibition in assay [1] turned out to be 23.2%. Moreover, in the assay on Nucleic Acid [6], the Activity was -4.8%.

As for `O=[N+]([O-])c1ccc2nc(-c3cccc(O)c3)c(-c3cccc(O)c3)nc2c1`, in assay [1], the inhibition came to 42.8%. The Activity in the assay with Nucleic Acid [6] is -15.8%.
